In the library only some 2.4% were active in any assay of this set; here they are far more common.
STEP block – inhibitors of human striatal-enriched phosphatase STEP; P54829; recombinant STEP, OMFP fluorogenic substrate, fluorescence; inhibition, % at 20 µM; 360,000 compounds, 0.25% hits;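 active means inhibition at 20 µM, scaled per plate between control wells, above about 37%, limit read from the data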
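Measure: Control-normalized % inhibition with plate pattern correction | Test system: STEP phosphatase, cell-free reaction | Medium: pH 6.0 Bis-Tris with DTT and Tween 20 | Technique: Fluorescence, 480/540 nm | Times: Reaction 20 min, ambient temperature | Doses: Single compound dose of 20 µM, 1% DMSO final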
NadD inh – inhibitors of Staphylococcus aureus NadD | purified NadD enzyme, colorimetric absorbance read-out | inhibition, % at 20 µM | 360,000 compounds, 0.78% hits; in the data active means inhibition above about 26%
SUMO1-SIM PPI – SUMO1-SIM interaction modulation. P63165. SUMO1 binding to a labelled peptide, TR-FRET, 1 h. inhibition, % at 20 µM. 360,000 compounds, 0.33% hits. AID 602429; in the data active means inhibition above about 37%
Target sequence (P63165 whole entry, looked up): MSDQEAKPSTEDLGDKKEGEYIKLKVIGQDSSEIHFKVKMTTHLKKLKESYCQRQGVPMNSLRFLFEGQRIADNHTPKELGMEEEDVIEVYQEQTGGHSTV
LMPTP inh – blocks human LMPTP phosphatase | P24666 | AID 651560 | 360,000 compounds, 0.22% hits | recombinant LMPTP-A, OMFP fluorogenic substrate, fluorescence intensity | inhibition, % at 20 µM;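 active means compounds that cut the enzyme signal by at least half of the control window in the single-dose screen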
Target sequence (P24666 whole entry, looked up): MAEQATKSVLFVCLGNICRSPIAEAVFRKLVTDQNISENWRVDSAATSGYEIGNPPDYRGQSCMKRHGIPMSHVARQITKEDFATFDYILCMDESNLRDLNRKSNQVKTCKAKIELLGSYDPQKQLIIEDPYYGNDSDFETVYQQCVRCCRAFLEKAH
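Assay system: LMPTP-A phosphatase enzyme | Input: 0.625 nM enzyme | Also added: Fluorogenic phosphatase substrate OMFP at 400 µM final | Compound dosing: One test concentration per compound, 20 µM, with 3% DMSO overall | Schedule: 50 min enzyme reaction at room temperature, protected from light | Signal: Fluorescence intensity | Benchmarks: no-enzyme and uninhibited controls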
Scp-1 inhibitor – Scp-1 (human) phosphatase inhibition. Q9GZU7. Recombinant Scp1, phosphopeptide, malachite green phosphate absorbance. inhibition, % at 20 µM. 340,000 compounds, 0.88% hits;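 active means inhibition above about 50% at 20 µM, limit read from the data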
Target sequence (Q9GZU7 76-261 limits assumed): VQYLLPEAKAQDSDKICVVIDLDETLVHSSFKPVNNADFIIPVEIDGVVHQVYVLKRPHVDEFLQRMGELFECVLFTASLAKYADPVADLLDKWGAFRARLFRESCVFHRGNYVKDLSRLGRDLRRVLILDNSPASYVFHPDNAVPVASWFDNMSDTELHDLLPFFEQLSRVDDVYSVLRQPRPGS
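Material: truncated SCP-1 phosphatase (76-261aa) / Buffer or medium: 50 mM Tris acetate pH 5.5, 0.005% Tween-20, 10 mM MgCl2 / Compound dosing: one concentration, 20 µM, with 1.0% DMSO / Incubation: 45 min room-temperature reaction, 5 min colour, 30 min stabiliser / Detection: colorimetric free-phosphate detection, absorbance 630 nm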
DNMT1 block – blocks human DNA methyltransferase DNMT1; P26358; DNMT1 molecular beacon, Hinp1I cleavage, fluorescence; inhibition (reported as % activation of signal), % at 10 µM; 360,000 compounds, 0.83% hits; in the data active means inhibition above about 50%
DNMT1 interf DR – shows spectral interference in the DNMT1 beacon assay; shares compounds with DNMT1 block; molecular beacon fluorescence, spectral interference counter-screen; IC50, µM; 200 tested, under 10 active; AID 602382; call rule not given here
DNMT1 inh conf – confirmation of human DNMT1 inhibitors; shares compounds with DNMT1 block; inhibition, % at 10 µM; 2,300 compounds, 8% hits; DNMT1 molecular beacon HinP1I cleavage, fluorescence;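 active means average inhibition of at least 30% in the single-concentration confirmation test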
Beacon interf – shows spectral interference in the DNMT1 beacon assay. shares compounds with DNMT1 block. DNMT1 molecular beacon spectral interference counterscreen, fluorescence 485/520. activation (fluorescence interference), % at 10 µM. 2,300 compounds, 1% hits. AID 602387;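 active means activation of at least 30% at 10 µM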;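 further: DNMT1 catalytic domain with a HinP1I cleavage step and a FAM/dabcyl DNA beacon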
Each line names hits and unclear results; the compound was inactive in the other large screens (follow-up assays come after a bar, where shown).

COc1ccc(N2Cc3cccc(C(=O)NC(C)CCc4ccco4)c3C2=O)cc1 (stereo unspecified)	Scp-1 inhibitor 79, DNMT1 block 77 | DNMT1 inh conf inactive | Beacon interf inactive
O=C(O)CN1C(=O)/C(=C\c2cc(Br)ccc2OCc2ccc(Cl)cc2)SC1=S	SUMO1-SIM PPI 61.3, DNMT1 block 61.1 | DNMT1 interf DR inactive | DNMT1 inh conf 55.9 | Beacon interf inactive
CCN(CC)C(=O)[C@H]1CC(CC(=O)NCCCOC)C(=O)N2CCc3c([nH]c4ccccc34)[C@]12C (stereo partly specified)	none
COc1ccc(NC(=O)C2Cc3c(-c4cccc(C(N)=O)c4)ccnc3O2)cc1 (stereo unspecified)	DNMT1 block 55 (no result: Scp-1 inhibitor) | DNMT1 inh conf inactive | Beacon interf inactive
CC(C)CCN1C(=O)CSCC1(C)C(=O)Nc1ccc2c(c1)OCCO2 (stereo unspecified)	none (no result: STEP block, NadD inh, Scp-1 inhibitor, DNMT1 block)
CCS(=O)(=O)N1Cc2ccccc2CC1C(=O)N1CCN(c2cccc(C)c2C)CC1 (stereo unspecified)	DNMT1 block 65 | DNMT1 inh conf inactive | Beacon interf inactive
O=C(c1cccc(C(F)(F)F)c1)N1CCOc2ccccc21	DNMT1 block 54 | DNMT1 inh conf inactive | Beacon interf inactive
COc1cccc(N2CCN(c3nc(C)cc(=O)[nH]3)CC2)c1	none
COc1cc2c(cc1NC(=O)Nc1ccc(F)cc1)oc1ccccc12	DNMT1 block 83 | DNMT1 inh conf inactive | Beacon interf inactive
COC(=O)c1cccc(NC(=S)Nc2cccc(Cl)c2C)c1	none
CCCCNC(=O)CCCN1C(=O)c2cccnc2Sc2ccccc21	none
CC(=O)Nc1ccc(NC(=O)C(C)OC(=O)c2ccc3c(c2)OCCO3)cc1 (stereo unspecified)	none
COc1cc([N+](=O)[O-])ccc1-c1ccc(/C=C2\C(=O)ON=C2c2ccccc2)o1	NadD inh 44.5, SUMO1-SIM PPI 64.1, DNMT1 block 80.0 | DNMT1 inh conf inactive | Beacon interf inactive
CS(=O)(=O)Nc1cccc2[nH]ncc12	none
Clc1ccc2nc(-c3ccco3)c(Cc3ccccc3)n2c1	DNMT1 block 64 (no result: Scp-1 inhibitor) | DNMT1 inh conf inactive | Beacon interf inactive
Cc1ccnc(NC(=O)COC(=O)C23CC4CC(CC(C4)C2)C3)n1	DNMT1 block 70 | DNMT1 inh conf inactive | Beacon interf inactive
Cc1cc(SCc2ccc([N+](=O)[O-])cc2)nc(=O)[nH]1	DNMT1 block 52 | DNMT1 inh conf inactive | Beacon interf inactive
O=C(NC1CCN(Cc2ccccc2)CC1)c1ccccc1OCc1ccccc1Cl	none
CCCCC(=O)Nc1ccc(N2CCN(C(=O)c3ccco3)CC2)cc1	none
COc1ccc(-c2ccc3c(=O)cc(-c4ccsc4)oc3c2)cn1	DNMT1 block 53 | DNMT1 inh conf inactive | Beacon interf inactive
COc1cccc(N2CC34C=CC(O3)C(C(=O)O)C4C2=O)c1 (stereo unspecified)	DNMT1 block 53.2 | DNMT1 inh conf inactive | Beacon interf inactive
CCOc1ccccc1NC(=O)C(OC(=O)c1ccccc1)c1ccccc1 (stereo unspecified)	none
Cc1ccc(/C=c2\sc3nc(-c4cccs4)nn3c2=O)o1	DNMT1 block 57.3 | DNMT1 inh conf inactive | Beacon interf inactive
COc1ccc(C(=O)Nn2c(SCC(=O)c3ccccc3)nc3ccccc3c2=O)cc1	none
COC(=O)C1=COC(OC2OC(CO)C(O)C(O)C2O)C2C(C)CC(=O)C12 (stereo unspecified)	DNMT1 block 74 (no result: Scp-1 inhibitor) | DNMT1 inh conf inactive | Beacon interf inactive
Cc1onc(-c2c(F)cccc2Cl)c1C(=O)NCc1ccc(F)cc1	none
O=C(N/N=C/c1ccc(Br)cc1)c1ccc(NC(=O)c2ccccc2)cc1	DNMT1 block 74 | DNMT1 inh conf inactive | Beacon interf inactive

Screens as filed in PubChem.
